GSTO1 inh = blocks human GSTO1 in RBBP9 counter-screen. inhibition, % at 5.96 µM. recombinant GSTO1, activity-based probe fluorescence polarization. hit rate 1.1% among 300,000;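 active means inhibition above the campaign mean inhibition plus 3 SD, cut at about 35% in these data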
UBC9 SUMO inh = SUMOylation inhibition | P63279 | inhibition, % at 35 µM | HTRF SUMOylation assay, SAE1/SAE2 + UBC9, in vitro | hit rate 0.36% among 290,000; in the data active means inhibition above about 50%, passing the limit was not always enough
PAD4 FP inh = blocks human protein arginine deiminase 4; Q9UM07; recombinant PAD4, RCA probe fluorescence polarization; inhibition, % at 6.36 µM; hit rate 0.41% among 330,000; AID 485272;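 active means percent inhibition above a cutoff equal to the mean of all tested compounds plus 3 SD, cut at about 15% in these data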
Target sequence (Q9UM07 whole entry, looked up): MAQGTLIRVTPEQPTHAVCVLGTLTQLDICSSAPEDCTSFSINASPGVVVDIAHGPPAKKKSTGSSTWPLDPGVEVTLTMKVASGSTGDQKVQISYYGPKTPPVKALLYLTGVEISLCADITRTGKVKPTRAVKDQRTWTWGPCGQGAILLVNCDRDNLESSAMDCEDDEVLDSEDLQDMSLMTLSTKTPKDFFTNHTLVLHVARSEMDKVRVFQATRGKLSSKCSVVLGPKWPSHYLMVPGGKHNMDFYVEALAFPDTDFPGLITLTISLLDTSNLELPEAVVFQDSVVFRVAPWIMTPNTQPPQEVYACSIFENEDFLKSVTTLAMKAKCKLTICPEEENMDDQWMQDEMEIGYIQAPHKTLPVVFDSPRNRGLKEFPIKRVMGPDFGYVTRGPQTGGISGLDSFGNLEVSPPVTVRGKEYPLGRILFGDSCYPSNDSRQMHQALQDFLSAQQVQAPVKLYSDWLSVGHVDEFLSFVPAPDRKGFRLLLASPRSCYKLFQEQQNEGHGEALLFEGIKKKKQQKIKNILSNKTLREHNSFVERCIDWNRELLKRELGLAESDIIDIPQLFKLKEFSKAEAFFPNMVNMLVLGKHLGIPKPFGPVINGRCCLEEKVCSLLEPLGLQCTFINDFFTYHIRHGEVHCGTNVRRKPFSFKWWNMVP
Apaf-1 inh = blocks human Apaf-1 apoptosome activity; O14727; reconstituted apoptosome caspase-3 activity, DEVD-Rh110 fluorescence; inhibition, % at 20 µM; hit rate 0.71% among 330,000; active means inhibition of at least 40% at 20 µM
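Material: cell-free apoptosome with Apaf-1, procaspase-3 and caspase-9; Buffer or medium: Hepes pH 7.5 with detergent and BSA; Reagent: cytochrome c trigger plus (Z-DEVD)2-Rh110 caspase-3 substrate; Times: compound with Apaf-1, dATP, procaspase-3 30 min, then 50 min reaction, room temperature; Technique: Rh110 fluorescence intensity.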
UBC13 inh = blocks human UBC13 polyubiquitin chain formation; inhibition, % at 20 µM; AID 485273; hit rate 0.47% among 330,000; P61088; TR-FRET; in the data active means inhibition above about 45%, passing the limit was not always enough
Rin1-Abl PPI inh = human Rin1-Abl interaction inhibition. P00519+Q13671. TR-FRET Rin1/Abl binding, biochemical. inhibition, % at 7.35 µM. hit rate 0.4% among 360,000. AID 588664; in the data active means inhibition above about 5%, passing the limit was not always enough
Apaf-1 inh conf = Apaf-1 inhibition, single-dose confirmed; shares compounds with Apaf-1 inh; reconstituted apoptosome, caspase-3 DEVD-Rh110 fluorescence; inhibition, % at 20 µM; hit rate 25% among 1,800;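 active means mean inhibition of at least 40% at 20 µM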
Rh110 quench = counter-screen for Apaf-1 inhibitors: fluorescence interference | activation (fluorescence interference), % at 20 µM | 1,800 tested, under 10 active | shares compounds with Apaf-1 inh | Rh110 fluorescence interference, quenched caspase reaction;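 active means signal rise of 40% or more at 20 µM, treated as a fluorescence artifact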
Fluor interf inh = shows fluorescence interference in the Apaf-1 inhibitor assay format | shares compounds with Apaf-1 inh | fluorescence interference counterscreen, Apaf-1 assay format | IC50, µM | 460 tested, under 10 active | AID 588538; call rule not given here
Numbers stand for hits; ! = not active in a repeat. This is a sample that favours compounds with a hit; in the whole collection about 2.2% have one here.

Results for COC(=O)N(C)C[C@H]1OCc2cnnn2CCCC(=O)N([C@@H](C)CO)C[C@H]1C ?
Rin1-Abl PPI inh: inactive

How did O=C(c1ccc2ccccc2c1)c1cccc(F)c1C(=O)O do in these assays?
Rin1-Abl PPI inh: inactive

How did CN1CCN(S(=O)(=O)c2cccc(C(=O)Nc3cc(C(F)(F)F)ccc3N3CCCCC3)c2)CC1 do in these assays?
GSTO1 inh: inactive; PAD4 FP inh: inactive; Apaf-1 inh: 40; UBC13 inh: inactive; Rin1-Abl PPI inh: inactive; Apaf-1 inh conf: inactive; Rh110 quench: inactive

What do the screens show for `Cc1ccc(S(=O)(=O)N(C)C)cc1NC(=S)Nc1cccc2ccccc12`?
GSTO1 inh: inactive; UBC9 SUMO inh: 92; PAD4 FP inh: inactive; Apaf-1 inh: 93; UBC13 inh: inactive; Rin1-Abl PPI inh: inactive; Apaf-1 inh conf: inactive; Rh110 quench: inactive

What do the screens show for `O=c1[nH]c(=O)n(C2CCCCCC2)c(O)c1C=NCc1ccc(F)cc1`?
GSTO1 inh: inactive; UBC9 SUMO inh: inactive; PAD4 FP inh: inactive; Apaf-1 inh: 40; UBC13 inh: inactive; Rin1-Abl PPI inh: inactive; Apaf-1 inh conf: inactive; Rh110 quench: inactive

How did CN(CC(=O)Nc1ccc(F)c(F)c1F)C(=O)c1ccc(-n2cncn2)cc1 do in these assays?
PAD4 FP inh: inactive; Apaf-1 inh: inactive; UBC13 inh: inactive; Rin1-Abl PPI inh: inactive

Results for O=C(COc1c(Br)cc(Br)c2cccnc12)N1CCCCC1 ?
GSTO1 inh: inactive; UBC9 SUMO inh: inactive; PAD4 FP inh: inactive; Apaf-1 inh: inactive; UBC13 inh: inactive; Rin1-Abl PPI inh: inactive

What do the screens show for `CCOC(=O)N1CCN(C(=O)c2cccc(S(=O)(=O)Nc3ccc(OC)cc3)c2)CC1`?
GSTO1 inh: inactive; PAD4 FP inh: inactive; Apaf-1 inh: 51; UBC13 inh: inactive; Rin1-Abl PPI inh: inactive; Apaf-1 inh conf: inactive; Rh110 quench: inactive

How did CCOc1ccc(NC(=O)CN(C)C(=O)c2ccc(COc3ccccc3)o2)cc1OCC do in these assays?
GSTO1 inh: inactive; PAD4 FP inh: inactive; Apaf-1 inh: inactive; UBC13 inh: inactive; Rin1-Abl PPI inh: inactive

How did CN(C)CCCN(C(=O)CCc1ccccc1)c1nc2ccc(Cl)cc2s1 do in these assays?
GSTO1 inh: inactive; UBC9 SUMO inh: inactive; PAD4 FP inh: inactive; Apaf-1 inh: 44; UBC13 inh: inactive; Rin1-Abl PPI inh: inactive; Apaf-1 inh conf: inactive; Rh110 quench: inactive

What do the screens show for `Cc1ccc(S(=O)(=O)N/N=C/c2ccccc2O)cc1[N+](=O)[O-]`?
GSTO1 inh: inactive; UBC9 SUMO inh: inactive; PAD4 FP inh: inactive; Apaf-1 inh: inactive; UBC13 inh: inactive; Rin1-Abl PPI inh: inactive

What do the screens show for `COc1cccc2sc(N(CCN(C)C)C(=O)c3ccc4c(c3)CCCC4)nc12`?
GSTO1 inh: inactive; UBC9 SUMO inh: inactive; PAD4 FP inh: inactive; Apaf-1 inh: 50; UBC13 inh: inactive; Rin1-Abl PPI inh: inactive; Apaf-1 inh conf: inactive; Rh110 quench: inactive

How did CC(=O)c1sc(NC(=O)C2CCN(C(=O)c3ccc(F)cc3)CC2)nc1-c1ccccc1 do in these assays?
GSTO1 inh: inactive; PAD4 FP inh: inactive; Apaf-1 inh: inactive; UBC13 inh: inactive; Rin1-Abl PPI inh: inactive

How did COc1ccccc1N=Cc1c(C)[nH]n(-c2ccc(C)cc2C)c1=O do in these assays?
GSTO1 inh: inactive; UBC9 SUMO inh: inactive; PAD4 FP inh: inactive; Apaf-1 inh: inactive; UBC13 inh: inactive; Rin1-Abl PPI inh: inactive

What do the screens show for `CCn1c(CN2CCOCC2)nnc1SCC(=O)Nc1ccccc1C`?
GSTO1 inh: inactive; UBC9 SUMO inh: inactive; PAD4 FP inh: inactive; Apaf-1 inh: inactive; UBC13 inh: inactive; Rin1-Abl PPI inh: inactive

Results for Cc1cc([N+](=O)[O-])c(C)cc1-c1ccc(/C=N/NC(=O)c2cccnc2)o1 ?
GSTO1 inh: inactive; UBC9 SUMO inh: inactive; PAD4 FP inh: inactive; Apaf-1 inh: 55; UBC13 inh: inactive; Rin1-Abl PPI inh: inactive; Apaf-1 inh conf: inactive; Rh110 quench: inactive

Results for CCCCN1C(=N)N([C@@H](C)CN2CCC[C@H]2CN2C(N)=NC[C@H]2CC(C)C)C[C@H]1Cc1ccccc1 ?
PAD4 FP inh: inactive; Apaf-1 inh: inactive; UBC13 inh: inactive; Rin1-Abl PPI inh: inactive

What do the screens show for `CC(NC(=O)C(=O)c1cn(CC(=O)N2CCCC2)c2ccccc12)c1ccccc1` (configuration not stated)?
Rin1-Abl PPI inh: inactive

How did COc1ccc(-c2nc3cc(C)c(Br)c(C)n3c2Cc2ccc(C)cc2)cc1OC do in these assays?
Rin1-Abl PPI inh: inactive

What do the screens show for `c1ccc2c(c1)CC/C2=N/Nc1nc2ccccc2[nH]1`?
GSTO1 inh: inactive; UBC9 SUMO inh: inactive; PAD4 FP inh: inactive; Apaf-1 inh: 57; UBC13 inh: inactive; Rin1-Abl PPI inh: inactive; Apaf-1 inh conf: inactive; Rh110 quench: inactive

What do the screens show for `CN(C)CCOc1ccc(C(C)(C)c2ccccc2)cc1`?
GSTO1 inh: inactive; UBC9 SUMO inh: inactive; PAD4 FP inh: inactive; Apaf-1 inh: inactive; UBC13 inh: inactive; Rin1-Abl PPI inh: inactive

How did CN(Cc1ccc(F)cc1)C(=O)CNC(=O)c1cccs1 do in these assays?
PAD4 FP inh: inactive; Apaf-1 inh: 56; UBC13 inh: inactive; Rin1-Abl PPI inh: inactive; Apaf-1 inh conf: 41; Rh110 quench: inactive; Fluor interf inh: inactive

What do the screens show for `COC(=O)c1ccc2c(=O)n(CCCCCC(=O)N3CCN(c4ccccc4)CC3)c(=O)[nH]c2c1`?
GSTO1 inh: inactive; UBC9 SUMO inh: inactive; PAD4 FP inh: inactive; Apaf-1 inh: 47; UBC13 inh: inactive; Rin1-Abl PPI inh: inactive; Apaf-1 inh conf: inactive; Rh110 quench: inactive

Results for CN(C)c1cc(N/N=C/c2ccccc2C(F)(F)F)nc(N(C)C)n1 ?
GSTO1 inh: inactive; UBC9 SUMO inh: inactive; PAD4 FP inh: inactive; Apaf-1 inh: 56; UBC13 inh: inactive; Rin1-Abl PPI inh: inactive; Apaf-1 inh conf: 51; Rh110 quench: inactive; Fluor interf inh: inactive

How did CC1(C(=O)NS(=O)(=O)c2cccc(C#N)c2)CCN1C(=O)C1(c2ccc(Cl)cc2)CCC1 (configuration not stated) do in these assays?
Rin1-Abl PPI inh: inactive

What do the screens show for `CN(CC(=O)Nc1ccc(Cl)c(C(F)(F)F)c1)C(=O)CC1Sc2ccccc2NC1=O` (configuration not stated)?
GSTO1 inh: inactive; UBC9 SUMO inh: inactive; PAD4 FP inh: inactive; Apaf-1 inh: 51; UBC13 inh: inactive; Rin1-Abl PPI inh: inactive; Apaf-1 inh conf: 47; Rh110 quench: inactive; Fluor interf inh: inactive

How did CCOC(=O)C1=C(C)N=c2sc(=Cc3cc(Cl)c(OCC(=O)O)c(Cl)c3)c(=O)n2C1c1cccc(OC)c1 (configuration not stated) do in these assays?
Rin1-Abl PPI inh: inactive

How did CCC1CCCCN1C(=O)COc1ccc(N(C)S(=O)(=O)c2ccc(C)cc2)cc1 (configuration not stated) do in these assays?
GSTO1 inh: inactive; UBC9 SUMO inh: inactive; PAD4 FP inh: inactive; Apaf-1 inh: 51; UBC13 inh: inactive; Rin1-Abl PPI inh: inactive; Apaf-1 inh conf: inactive; Rh110 quench: inactive

Source: PubChem
